Assay results: ChEMBL document CHEMBL3286368, “Delayed and Prolonged Histone Hyperacetylation with a Selective HDAC1/HDAC2 Inhibitor” (ACS Med Chem Lett, 2014)

Key:
Mus musculus [1] = test: Inhibition of HDAC in CD1 nu/nu mouse tumor xenografted with human HCT116 cells assessed as plasma drug level causing increase in H2BK5 acetylation at 200 mg/kg, po qd after 4 hrs by ELISA; type: functional, HCT-116
Mus musculus [2] = test: Inhibition of HDAC in CD1 nu/nu mouse tumor xenografted with human HCT116 cells assessed as plasma drug level causing increase in H2BK5 acetylation at 100 mg/kg, po bid after 72 hrs by ELISA; type: functional, HCT-116
[3] = Volume of distribution at steady state in Sprague-Dawley rat at 2 mg/kg, iv; type: ADME, organism-based; set-up: dose 2 mg/kg, route intravenous; settings: in vivo, read-out: Vdss
In short: (§1)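 Intravenous dosing at 5 (mouse), 2 (rat), 0.5 (dog) and 0.5 (monkey) mg/kg. Plasma clearance, steady-state volume of distribution and half-life derived from the plasma profile.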

[4] = Drug metabolism in human hepatocytes assessed as glucuronide conjugate level; type: ADME, cell-based, Hepatocyte
in vivo [5] = settings: CD1 nu/nu, mouse, po, 100 mg/kg
Mus musculus [6] = test: Dose normalized AUC in CD-1 mouse at 10 mg/kg, po; type: ADME, organism-based; set-up: dose 10 mg/kg, route oral; settings: in vivo
[7] = Half life in Sprague-Dawley rat at 2 mg/kg, iv; type: ADME, organism-based; set-up: dose 2 mg/kg, route intravenous; settings: in vivo; in short: as §1
[8] = Volume of distribution at steady state in beagle dog at 0.5 mg/kg, iv; type: ADME, organism-based, Canis lupus familiaris; set-up: dose 0.5 mg/kg, route intravenous; settings: in vivo, read-out: Vdss; in short: as §1
Mus musculus [9] = test: Inhibition of HDAC in CD1 nu/nu mouse tumor xenografted with human HCT116 cells assessed as plasma drug level causing increase in H2BK5 acetylation at 100 mg/kg, po bid after 48 hrs by ELISA; type: functional, HCT-116
Mus musculus [10] = test: Inhibition of HDAC in CD1 nu/nu mouse tumor xenografted with human HCT116 cells assessed as plasma drug level causing increase in H2BK5 acetylation at 200 mg/kg, po qd after 24 hrs by ELISA; type: functional, HCT-116
[11] = Cmax in CD1 nu/nu mouse xenografted with human HCT116 cells at 525 mg/kg, po administered biweekly for 3 weeks; type: ADME, organism-based, HCT-116; set-up: dose 525 mg/kg, route oral; settings: in vivo
In short: (§2)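 HCT116 cells (5 × 10^6 per mouse) injected subcutaneously into the right flank of CD1 nu/nu mice. Once tumors reached ~325 mm3, mice were randomized into groups of 12 and dosed orally for 21 days, once daily (qd) or biweekly (biw). Vehicle was 40% v/v PEG-400 plus 25% w/v HPβCD at 20 μL/g.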

[12] = Plasma protein binding in rhesus monkey at 2 uM; type: ADME, cell-free, Macaca mulatta; settings: read-out: PPB (converted)
In short: (§3)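 Plasma protein binding measured in mouse, rat, dog and monkey plasma at 2 μM compound.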

[13] = Plasma clearance in beagle dog at 0.5 mg/kg, iv; type: ADME, organism-based, Canis lupus familiaris; set-up: dose 0.5 mg/kg, route intravenous; in short: as §1
[14] = AUC (0 to 24 hrs) in CD1 nu/nu mouse xenografted with human HCT116 cells at 875 mg/kg, po administered biweekly for 3 weeks; type: ADME, organism-based, HCT-116; set-up: time < 24 hr, dose 875 mg/kg, route oral; settings: in vivo
In short: (§4)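 HCT116 cells (5 × 10^6/mouse) injected sc into right flank of CD1 nu/nu mice; at ~325 mm3 tumors, randomized into groups of 12. Oral dosing 21 days, once daily or biweekly, in 40% v/v PEG-400 and 25% w/v HPβCD at 20 μL/g. […] Tumor size by caliper.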

[15] = Cmax in CD1 nu/nu mouse xenografted with human HCT116 cells at 100 mg/kg, po qd for 3 weeks; type: ADME, organism-based, HCT-116; set-up: dose 100 mg/kg, route oral; settings: in vivo; in short: as §2
Canis familiaris = test: Dose normalized AUC in beagle dog at 1 mg/kg, po; type: ADME, organism-based, Canis lupus familiaris; set-up: dose 1 mg/kg, route oral; settings: in vivo
in vivo [16] = settings: CD1 nu/nu, mouse, po, 525 mg/kg
[17] = Half life in beagle dog at 0.5 mg/kg, iv; type: ADME, organism-based, Canis lupus familiaris; set-up: dose 0.5 mg/kg, route intravenous; settings: in vivo; in short: as §1
[18] = Volume of distribution at steady state in CD-1 mouse at 5 mg/kg, iv; type: ADME, organism-based; set-up: dose 5 mg/kg, route intravenous; settings: in vivo, read-out: Vdss; in short: as §1
Mus musculus [19] = test: Inhibition of HDAC in CD1 nu/nu mouse tumor xenografted with human HCT116 cells assessed as plasma drug level causing increase in H2BK5 acetylation at 67 mg/kg, po tid after 4 hrs by ELISA; type: functional, HCT-116
[20] = Drug metabolism in human hepatocytes assessed as glucose conjugate level; type: ADME, cell-based, Hepatocyte
[21] = Drug metabolism in dog hepatocytes assessed as hydrolysis of oxazolidinone group; type: ADME, cell-based, Canis lupus familiaris, Hepatocyte
in vivo [22] = settings: CD1 nu/nu, mouse, po, 875 mg/kg
Mus musculus [23] = test: Inhibition of HDAC in CD1 nu/nu mouse tumor xenografted with human HCT116 cells assessed as plasma drug level causing increase in H2BK5 acetylation at 200 mg/kg, po qd after 1 hr by ELISA; type: functional, HCT-116
[24] = Drug metabolism in human hepatocytes assessed as carboxylic acid level; type: ADME, cell-based, Hepatocyte
[25] = Plasma protein binding in beagle dog at 2 uM; type: ADME, cell-free, Canis lupus familiaris; settings: read-out: PPB (converted); in short: as §3
[26] = Cmax in CD1 nu/nu mouse xenografted with human HCT116 cells at 150 mg/kg, po qd for 3 weeks; type: ADME, organism-based, HCT-116; set-up: dose 150 mg/kg, route oral; settings: in vivo; in short: as §2
[27] = Half life in CD-1 mouse at 5 mg/kg, iv; type: ADME, organism-based; set-up: dose 5 mg/kg, route intravenous; settings: in vivo; in short: as §1
Mus musculus [28] = test: Inhibition of HDAC in CD1 nu/nu mouse tumor xenografted with human HCT116 cells assessed as plasma drug level causing increase in H2BK5 acetylation at 100 mg/kg, po bid after 8 hrs by ELISA; type: functional, HCT-116
in vivo [29] = settings: CD1 nu/nu, mouse, po, 200 mg/kg
[30] = AUC (0 to 24 hrs) in CD1 nu/nu mouse xenografted with human HCT116 cells at 200 mg/kg, po qd for 3 weeks; type: ADME, organism-based, HCT-116; set-up: time < 24 hr, dose 200 mg/kg, route oral; settings: in vivo; in short: as §4
Rhesus monkey = test: Dose normalized AUC in rhesus monkey at 1 mg/kg, po; type: ADME, organism-based, Macaca mulatta; set-up: dose 1 mg/kg, route oral; settings: in vivo
In short: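 Oral exposure, dose-normalized (μM·h·kg/mg), from a PK study also run with iv dosing (rat 2 mg/kg iv, 4 mg/kg po; monkey 0.5 mg/kg iv, 1 mg/kg po). Plasma clearance, Vdss, half-life and oral bioavailability also derived.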

[31] = AUC (0 to 24 hrs) in CD1 nu/nu mouse xenografted with human HCT116 cells at 50 mg/kg, po qd for 3 weeks; type: ADME, organism-based, HCT-116; set-up: time < 24 hr, dose 50 mg/kg, route oral; settings: in vivo; in short: as §4
Mus musculus [32] = test: Unbound Cmax in 3 week po dosed CD1 nu/nu mouse xenografted with human HCT116 cells; type: ADME, organism-based, HCT-116; settings: in vivo, 504 h
in vivo [33] = settings: CD1 nu/nu, mouse, po, 50 mg/kg
Mus musculus [34] = test: Inhibition of HDAC in CD1 nu/nu mouse tumor xenografted with human HCT116 cells assessed as plasma drug level causing increase in H2BK5 acetylation at 100 mg/kg, po bid after 24 hrs by ELISA; type: functional, HCT-116
[35] = Drug metabolism in rat hepatocytes; type: ADME, cell-based, Hepatocyte
Mus musculus [36] = test: Inhibition of HDAC in CD1 nu/nu mouse tumor xenografted with human HCT116 cells assessed as plasma drug level causing increase in H2BK5 acetylation at 200 mg/kg, po qd after 8 hrs by ELISA; type: functional, HCT-116
[37] = Volume of distribution at steady state in rhesus monkey at 0.5 mg/kg, iv; type: ADME, organism-based, Macaca mulatta; set-up: dose 0.5 mg/kg, route intravenous; settings: in vivo, read-out: Vdss; in short: as §1
[38] = Drug metabolism in human hepatocytes assessed as oxidation of piperidine ring; type: ADME, cell-based, Hepatocyte

Nc1ccc(-c2cccs2)cc1NC(=O)c1ccc(N2CCC3(CC2)CNC(=O)O3)nc1
INH (Mus musculus [1]): 17.2 µM | INH (Mus musculus [2]): 0.2 µM | Vd [3]: 0.7 L/kg | Drug metabolism [4]: metabolite_notdetected | concentration at 24 h (in vivo [5]): 0.5 µM | AUC/dose (Mus musculus [6]): 1.1 µM·kg·h/mg | half-life [7]: 4.2 h | Vd [8]: 2.2 L/kg | INH (Mus musculus [9]): 0.3 µM | INH (Mus musculus [10]): 0.2 µM | Cmax [11]: 56.8 µM | fraction unbound at 2 µM [12]: 0.016 | clearance [13]: 22 mL/min/kg | AUC at 24 h [14]: 1220 µM·h | Cmax [15]: 6.9 µM | AUC/dose (Canis familiaris): 0.3 µM·kg·h/mg | concentration at 24 h (in vivo [16]): 9.4 µM | half-life [17]: 1.4 h | Vd [18]: 2.1 L/kg | INH (Mus musculus [19]): 13.8 µM | Drug metabolism [20]: metabolite_notdetected | Drug metabolism [21]: metabolite_notdetected | concentration at 24 h (in vivo [22]): 19.3 µM | INH (Mus musculus [23]): 11.9 µM | Drug metabolism [24]: metabolite_notdetected | fraction unbound at 2 µM [25]: 0.024 | Cmax [26]: 16.6 µM | half-life [27]: 2 h | INH (Mus musculus [28]): 9.9 µM | concentration at 24 h (in vivo [29]): 5 µM | AUC at 24 h [30]: 371 µM·h | AUC/dose (Rhesus monkey): 1.8 µM·kg·h/mg | AUC at 24 h [31]: 40 µM·h | fCmax (Mus musculus [32]): 240 nM | concentration at 24 h (in vivo [33]): 0.9 µM | INH (Mus musculus [34]): 0.4 µM | Drug metabolism [35]: metabolite_notdetected | INH (Mus musculus [36]): 9.5 µM | Vd [37]: 7.8 L/kg | Drug metabolism [38]: metabolite_notdetected
